Experiments:
Cannabinoid receptor 1 = Cannabinoid receptor 1 (Homo sapiens, UniProt P21554); experiment: biochemical; type: cell-based, HEK293
Cannabinoid receptor 2 = Cannabinoid receptor 2 (Homo sapiens, UniProt P34972); experiment: Displacement of [3H]CP-55,940 from recombinant human CB2 receptor transfected in HEK cells; type: cell-based, HEK293
Summary of the method: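 Competition binding used membranes from HEK cells transfected with hCB1 or hCB2. Data are means of at least three experiments in duplicate. The selectivity index is Ki(CB2)/Ki(CB1).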

Sequence of Cannabinoid receptor 1 (P21554 whole entry): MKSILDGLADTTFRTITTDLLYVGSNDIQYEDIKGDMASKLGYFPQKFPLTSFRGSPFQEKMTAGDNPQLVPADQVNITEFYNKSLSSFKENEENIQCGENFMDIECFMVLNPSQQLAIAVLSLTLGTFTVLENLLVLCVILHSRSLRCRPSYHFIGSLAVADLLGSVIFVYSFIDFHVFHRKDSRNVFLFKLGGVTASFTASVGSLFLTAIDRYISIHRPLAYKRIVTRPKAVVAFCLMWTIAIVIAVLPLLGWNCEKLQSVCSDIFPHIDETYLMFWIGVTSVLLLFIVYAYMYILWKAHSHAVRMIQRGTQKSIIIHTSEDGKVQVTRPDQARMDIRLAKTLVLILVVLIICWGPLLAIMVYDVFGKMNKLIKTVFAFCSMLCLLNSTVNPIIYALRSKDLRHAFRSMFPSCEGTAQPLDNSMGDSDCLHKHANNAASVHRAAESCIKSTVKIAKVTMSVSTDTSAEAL
Sequence of Cannabinoid receptor 2 (P34972 whole entry): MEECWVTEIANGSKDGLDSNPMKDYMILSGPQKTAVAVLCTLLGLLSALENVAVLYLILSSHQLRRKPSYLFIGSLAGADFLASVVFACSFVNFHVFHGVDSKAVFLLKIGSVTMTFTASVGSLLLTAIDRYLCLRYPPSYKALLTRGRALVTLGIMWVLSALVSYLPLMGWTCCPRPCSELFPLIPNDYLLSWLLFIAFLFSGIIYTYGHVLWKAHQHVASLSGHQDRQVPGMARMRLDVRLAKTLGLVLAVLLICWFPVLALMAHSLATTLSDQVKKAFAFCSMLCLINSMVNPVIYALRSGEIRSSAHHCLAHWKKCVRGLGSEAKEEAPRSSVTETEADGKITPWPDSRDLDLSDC

SMILES	Ki (Cannabinoid receptor 1) [nM]	Ki (Cannabinoid receptor 2) [nM]
CCC(C)(C)NC(=O)c1nn(-c2ccc(Cl)cc2Cl)c(-n2c(C)ccc2C)c1C	193	121
CCCCNC(=O)c1nn(-c2ccc(Cl)cc2Cl)c(-n2cccc2)c1C	273	796
CCCNC(=O)c1nn(-c2ccc(Cl)cc2Cl)c(-n2cccc2)c1C	550	1500
CCCCCCCNC(=O)c1nn(-c2ccc(Cl)cc2Cl)c(-n2cccc2)c1C	211	255
CCCCCNC(=O)c1nn(-c2ccc(Cl)cc2Cl)c(-n2cccc2)c1C	81	206
CCCCCCC(C)NC(=O)c1nn(-c2ccc(Cl)cc2Cl)c(-n2cccc2)c1C (centres undefined)	157	237
CCCCNC(=O)c1nn(-c2ccc(Cl)cc2Cl)c(-n2c(C)ccc2C)c1C	123	460
CCC(C)(C)NC(=O)c1nn(-c2ccc(Cl)cc2Cl)c(-n2cccc2)c1C	47.6	5.7
Cc1c(C(=O)NC(C)(C)C)nn(-c2ccc(Cl)cc2Cl)c1-n1cccc1	89.5	14.6
Cc1c(C(=O)NC(C)C)nn(-c2ccc(Cl)cc2Cl)c1-n1c(C)ccc1C	234	1800
CCCCCCCNC(=O)c1nn(-c2ccc(F)cc2F)c(-n2c(C)ccc2C)c1C	368	365
Cc1c(C(=O)NC(C)C)nn(-c2ccc(Cl)cc2Cl)c1-n1cccc1	519	1130

Source: ChEMBL document CHEMBL1629497, “Synthesis and biological evaluation of new N-alkyl 1-aryl-5-(1H-pyrrol-1-yl)-1H-pyrazole-3-carboxamides as cannabinoid receptor ligands” (Eur J Med Chem, 2010)
